From ChEMBL document CHEMBL1177860, “Design, synthesis, and pharmacological evaluation of the aqueous prodrugs of desmethyl anethole trithione with hepatoprotective activity” (Eur J Med Chem, 2010)

How the values were obtained:
Mus musculus [1] = assay: Hepatoprotective activity in Kunming mouse assessed as reduction of CCL4-induced increase of serum AST level at 1 mg/kg, ip administered 0.5 hrs before CCL4 challenge measured after 16 hrs; format: functional; conditions: route intraperitoneal
In short: (§1)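 Adult male Kunming mice (20–22 g), fasted the day before, in groups of ten. Compound given ip at 1, 2 or 4 mg/kg, followed 0.5 h later by ip CCl₄ (5 mL/kg as 0.2% peanut oil solution). Controls: saline alone, and CCl₄ alone. Orbital blood taken at 16 h; serum assayed for ALT and AST. Mean ± S.D., compared with the CCl₄ group.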

Mus musculus [2] = assay: Hepatoprotective activity in Kunming mouse assessed as reduction of CCL4-induced increase of serum ALT level at 4 mg/kg, ip administered 0.5 hrs before CCL4 challenge measured after 16 hrs; format: functional; conditions: route intraperitoneal; in short: as §1
[3] = Chemical stability in phosphate buffer solution at pH 1.10 to 12.02 at 37 degC up to 24 hrs by HPLC analysis; format: physicochemical; conditions: pH 1.1, 24 h
In short: (§2)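 Phosphate buffers at pH 1.10, 4.02, 6.84, 9.14 and 12.02, held at 37 °C and at 60 °C. Remaining compound quantified by HPLC at 0, 1, 2, 4, 8, 16 and 24 h.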

Mus musculus [4] = assay: Hepatoprotective activity in Kunming mouse assessed as reduction of CCL4-induced increase of serum ALT level at 1 mg/kg, ip administered 0.5 hrs before CCL4 challenge measured after 16 hrs; format: functional; conditions: route intraperitoneal; in short: as §1
Plasma = assay: Stability in mouse plasma up to 12 hrs by HPLC analysis; format: ADME, cell-free
In short: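 Aqueous compound solution (1.0 mL, 50 stock) added to 5 mL mouse plasma, kept at 37 ± 1 °C. 200 aliquots taken at 0, 1, 2, 4, 8 and 12 h, mixed with 400 acetonitrile for 5 min, centrifuged at 10 000 rpm for 5 min, and supernatant analysed by HPLC.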

[5] = Aqueous solubility in water after 24 hrs by HPLC analysis; format: physicochemical
In short: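 Water (10 mL) added to the solid; sonicated 5 min, then stirred 24 h in a 25 °C water bath. Centrifuged at 10 000 rpm for 10 min, supernatant membrane-filtered and quantified by HPLC.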

Mus musculus [6] = assay: Hepatoprotective activity in Kunming mouse assessed as reduction of CCL4-induced increase of serum AST level at 4 mg/kg, ip administered 0.5 hrs before CCL4 challenge measured after 16 hrs; format: functional; conditions: route intraperitoneal; in short: as §1
Mus musculus [7] = assay: Hepatoprotective activity in Kunming mouse assessed as reduction of CCL4-induced increase of serum ALT level at 2 mg/kg, ip administered 0.5 hrs before CCL4 challenge measured after 16 hrs; format: functional; conditions: route intraperitoneal; in short: as §1
Mus musculus [8] = assay: Hepatoprotective activity in Kunming mouse assessed as reduction of CCL4-induced increase of serum AST level at 2 mg/kg, ip administered 0.5 hrs before CCL4 challenge measured after 16 hrs; format: functional; conditions: route intraperitoneal; in short: as §1
[9] = Chemical stability in phosphate buffer solution at pH 1.10 to 6.84 at 60 degC up to 24 hrs by HPLC analysis; format: physicochemical; conditions: pH 1.1, 24 h; in short: as §2
Mus musculus [10] = assay: In vivo metabolic stability in Kunming mouse assessed as 5-(4-hydroxyphenyl)-3H-1,2-dithiole-3-thione level in plasma at 10 mg/kg, ip measured up to 8 hrs by HPLC analysis; format: ADME, organism-based; design: dose 10 mg/kg, route intraperitoneal
In short: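 Male Kunming mice, ten groups of four, given 10.00 mg/kg ip. Orbital blood (0.5 mL) taken into heparinized tubes at 0.02–8 h. Plasma precipitated with 2 volumes acetonitrile, sonicated, centrifuged, and analysed by HPLC at 354 nm. Plasma calibration curve spans 0.05–31.11 with six points; QC at three levels.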

SMILES	Activity (Mus musculus [1]) [IU/L]	Activity (Mus musculus [2]) [IU/L]	Stability [3]	Activity (Mus musculus [4]) [IU/L]	Stability (Plasma)	solubility at 24 h [5] [µg/mL]	Activity (Mus musculus [6]) [IU/L]	Activity (Mus musculus [7]) [IU/L]	Activity (Mus musculus [8]) [IU/L]	Stability [9]	Stability (Mus musculus [10])
Cl.S=c1cc(-c2ccc(OCCN3CCCC3)cc2)ss1	501.2	561.5	Stable	416.6	Stable	> 20000	607.8	535.9	582.9	Stable	–
Cl.S=c1cc(-c2ccc(OCCN3CCCCC3)cc2)ss1	920.6	382.9	Stable	169.3	Stable	> 20000	423.9	259.6	416.8	Stable	–
COc1ccc(-c2cc(=S)ss2)cc1 [ANETHOLTRITHION]	269.6	177.2	Stable	150.7	Stable	< 10	407.1	112.4	265.9	Stable	–
Cl.S=c1cc(-c2ccc(OCCN3CCOCC3)cc2)ss1	851.7	457.7	Stable	595.4	Stable	> 20000	824.9	468	552.5	Stable	–
CN(C)CCOc1ccc(-c2cc(=S)ss2)cc1.Cl	310.9	171.6	Stable	216.5	Stable	> 20000	284.1	109.7	215.7	Stable	Stable
Oc1ccc(-c2cc(=S)ss2)cc1	–	–	Stable	–	Stable	< 130	–	–	–	Stable	–
S=c1cc(-c2ccc(OCC[n+]3ccccc3)cc2)ss1.[Br-]	559.2	685	Stable	426.1	Stable	2300	784.3	630.1	617.8	Stable	–
CC[N+](CC)(CC)CCOc1ccc(-c2cc(=S)ss2)cc1.[Br-]	–	–	Stable	–	Stable	3500	–	–	–	Stable	–
CN(C)c1cc[n+](CCOc2ccc(-c3cc(=S)ss3)cc2)cc1.[Br-]	–	–	Stable	–	Stable	2800	–	–	–	Stable	–
